Measurements gathered from unrelated publications.
Compare with care: the assays were run in different laboratories.
BTK: Tyrosine-protein kinase BTK (BTK, Homo sapiens, UniProt Q06187)

COc1cc(Nc2cnc(C#N)c(O[C@H](C)CN(C)C)n2)ncc1-c1cnn(C)c1  remaining activity (Serine/threonine-protein kinase tousled-like 1 (TLK1, Homo sapiens, UniProt Q9UKI8); enzyme activity, inhibitor, radiometric; 1 µM): 95%
CC(C)(C=C(C#N)C(=O)N1CCC[C@H]1Cn1nc(-c2ccc(Oc3ccccc3)cc2F)c2c(N)ncnc21)N1CCOCC1  kinact/KI (BTK; enzyme activity, inhibitor): 400000 M⁻¹ s⁻¹
COc1cccc(OC)c1-c1cc(C(=O)N[C@@H](CC(C)C)C(=O)O)nn1-c1ccnc2cc(Cl)ccc12  Emax (Neurotensin receptor type 1 (NTSR1, Homo sapiens, UniProt P30989); calcium signal, agonist; CHO): 63%
Cc1ccc(C(=O)Nc2ccc(CN3CCN(C)CC3)c(C(F)(F)F)c2)cc1C#Cc1cnc2cccnn12  remaining activity (Mitogen-activated protein kinase kinase kinase 19 (MAP3K19, Homo sapiens, UniProt Q56UN5); enzyme activity, inhibitor; 23.5 nM): 54%
COc1ccc(F)cc1C(=O)NCc1ccc(-c2nn([C@@H](C)C(F)(F)F)c(N)c2C(N)=O)cc1  koff (BTK; binding, SPR): 7.9e-05 s⁻¹
CC(C)C[C@H](NC(=O)[C@H](CC(C)C)NC(=O)CNC(=O)[C@H](C)NC(=O)[C@H](C)NC(=O)[C@H](CCCNC(=N)N)NC(=O)CNC(=O)CCCCNC(=O)CCCCNC(=O)CCCCNC(=O)[C@H](CCCCN)NC(=O)[C@H](Cc1ccc(O)cc1)NC(=O)CCc1c[nH]c2ccccc12)C(N)=O  Emax (Neuropeptides B/W receptor type 1 (NPBWR1, Homo sapiens, UniProt P48145); cAMP, agonist, TR-FRET): 94%
C=CC(=O)N1CCC[C@@H]1Cn1nc(-c2ccc(Oc3ccccc3)cc2F)c2c(N)ncnc21  KI (inactivation) (BTK; enzyme activity, inhibitor): 1.8 nM
Nc1ncnc2occ(-c3ccc(NC(=O)Nc4cc(C(F)(F)F)ccc4F)cc3)c12  remaining signal (Cyclin-dependent kinase 11A (CDK11A, Homo sapiens, UniProt Q9UQ88); cell-free assay; 20 µM): 0.3%
